Test results from ChEMBL document CHEMBL1148008, “Antimicrobial and cytotoxic activity of agelasine and agelasimine analogs” (Bioorg Med Chem, 2007).
Values after ≈ are worked out from the molar mass of the structure shown.

Columns and labels:
U-937/GTB = assay: Cytotoxicity against U937 GTB cells; format: functional, cell-based; details: Homo sapiens
How it was run: (§1)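 Fluorometric microculture cytotoxicity assay (FMCA) read-out; IC50 values reported.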

Staphylococcus aureus = assay: Antibacterial activity against Staphylococcus aureus ATCC 25923 after 20 hrs by broth microdilution method; format: functional; details: ATCC 25923, 20 h
How it was run: (§2)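 Strains grown 24 h at 35 °C on tryptone-soya agar. Colonies suspended in saline to 0.5 McFarland, then diluted 1:10 in Mueller-Hinton broth (~10⁷ CFU/mL). Inoculum added to twofold dilutions in broth (final 0.125–32 µg/mL) in triplicate. Incubated aerobically at 35 °C for 20 h. MIC is the lowest concentration giving complete growth inhibition. Repeated at least once; gentamycin/streptomycin served as QC.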

[1] = Cytotoxicity against RPMI 8226/s cells; format: functional, cell-based; details: Homo sapiens, RPMI8226/S; how it was run: as §1
Escherichia coli = assay: Antibacterial activity against Escherichia coli ATCC 25922 after 20 hrs by broth microdilution method; format: functional; details: ATCC 25922, 20 h; how it was run: as §2
ACHN = assay: Cytotoxicity against ACHN cells; format: functional, cell-based; details: Homo sapiens; how it was run: as §1
[2] = system: Mycobacterium tuberculosis; assay: Antimicrobial activity against Mycobacterium tuberculosis after 20 hrs by broth microdilution method; format: functional
[3] = system: Mycobacterium tuberculosis; assay: Antimicrobial activity against Mycobacterium tuberculosis at 6.25 ug/mL after 20 hrs by broth microdilution method; format: functional
[4] = Cytotoxicity against CEM/s cells; format: functional, cell-based; details: Homo sapiens; how it was run: as §1
Pichia kudriavzevii = assay: Antifungal activity against Candida krusei ATCC 6258; format: functional
Bacteroides fragilis = assay: Antibacterial activity against Bacteroides fragilis after 20 hrs by broth microdilution method; format: functional
[5] = system: Bacteroides thetaiotaomicron; assay: Antibacterial activity against Bacteroides thetaiotaomicron after 20 hrs by broth microdilution method; format: functional
Pseudomonas aeruginosa = assay: Antibacterial activity against Pseudomonas aeruginosa after 20 hrs by broth microdilution method; format: functional
Enterococcus faecalis = assay: Antimicrobial activity against Enterococcus faecalis after 20 hrs by broth microdilution method; format: functional
Streptococcus pyogenes = assay: Antibacterial activity against Streptococcus pyogenes after 20 hrs by broth microdilution method; format: functional

Compound | IC50 (U-937/GTB) [µM] | MIC (Staphylococcus aureus) [µg/mL] | IC50 [1] [µM] | MIC (Escherichia coli) [µg/mL] | IC50 (ACHN) [µM] | MIC [2] [µg/mL] | inhibition at 6.25 µg/mL [3] [%] | IC50 [4] [µM] | MIC (Pichia kudriavzevii) [µg/mL] | MIC (Bacteroides fragilis) [µg/mL] | MIC [5] [µg/mL] | MIC (Pseudomonas aeruginosa) [µg/mL] | MIC (Enterococcus faecalis) [µg/mL] | MIC (Streptococcus pyogenes) [µg/mL]
C/C(=C\C[n+]1cn(C)c2ncnc(N)c21)CCCC(C)CCCC(C)CCCC(C)C (stereo not given) | 3.18 | 4 | 2.41 | > 32 | 11.3 | 6.25 | 99 | 5.82 | – | – | – | – | – | –
CC(C)=CCC/C(C)=C/CC/C(C)=C/CC/C(C)=C/Cn1cnc2c1c(=N)ncn2C | 6.4 | 4 (≈ 9.49 µM) | 6.78 | 8 (≈ 19 µM) | 12.3 | – | 84 | 7.77 | 2 (≈ 4.74 µM) | – | – | – | – | –
CO/N=c1\[nH]cnc2c1[n+](C/C=C(\C)CC/C=C(/C)CCC=C(C)C)cn2C | 1.4 | 6 | 0.736 | 16 | 28.7 | 3.13 | 98 | 1.23 | – | 32 | 16 | – | – | –
CO/N=c1\[nH]cnc2c1[n+](C/C=C(\C)CC/C=C(\C)CCC=C(C)C)cn2C | 1.32 | 8 | 1.24 | 16 | 40.4 | 3.13 | 99 | 1.16 | 8 | 16 | 16 | – | – | –
Cn1c[n+](Cc2ccccc2)c2c(N)ncnc21.[Cl-] | > 80 | > 32 | > 80 | > 32 | > 80 | – | 0 | > 80 | – | > 32 | > 32 | – | – | –
Cc1ncc([N+](=O)[O-])n1CCO [METRONIDAZOLE] | – | – | – | – | – | – | – | – | – | 0.5 (≈ 2.92 µM) | 1 (≈ 5.84 µM) | – | – | –
CO/N=c1\[nH]cnc2c1[n+](C/C=C(\C)CC/C=C(\C)CC/C=C(\C)CCC=C(C)C)cn2C | 1.42 | 4 | 1.11 | 16 | 7.38 | – | – | 1.91 | 2 | 8 | 8 | > 32 | 8 | 4
CO/N=c1\[nH]cnc2c1[n+](C/C=C(\C)CC/C=C(\C)CC/C=C(\C)CCC=C(C)C)cn2Cc1ccccc1 | 1.07 | > 32 | 1.04 | > 32 | 3.4 | 1.56 | 99 | 2.24 | – | – | – | – | – | –
C/N=c1\ncn(C)c2ncn(C/C=C(\C)CC/C=C(\C)CC/C=C(\C)CCC=C(C)C)c12 | > 80 | 3 (≈ 6.89 µM) | > 80 | 16 (≈ 36.7 µM) | > 80 | 3.13 (≈ 7.18 µM) | 94 | > 80 | – | – | – | – | – | –
CO[C@H]1/C=C/O[C@@]2(C)Oc3c(C)c(O)c4c(O)c(c(/C=N/N5CCN(C)CC5)c(O)c4c3C2=O)NC(=O)/C(C)=C\C=C\[C@H](C)[C@H](O)[C@@H](C)[C@@H](O)[C@@H](C)[C@H](OC(C)=O)[C@@H]1C [RIFAMPIN] | – | – | – | – | – | 0.25 (≈ 0.304 µM) | – | – | – | – | – | – | – | –
CO/N=c1\[nH]cnc2c1[n+](C/C=C(\C)CC/C=C(\C)CC/C=C(\C)CCC=C(C)C)cn2CCC#N | 3.33 | 4 | 3.96 | > 32 | 11.4 | > 6.25 | 100 | 5.36 | – | – | – | – | – | –
CC(C)=CCC/C(C)=C/CC/C(C)=C/CC/C(C)=C/Cn1cnc2ncnc(N)c21 | 3.6 | > 32 | 2.78 | > 32 | 7.24 | 1.56 (≈ 3.83 µM) | 99 | 2.88 | > 16 | – | – | – | – | –
CO/N=c1\[nH]cnc2c1[n+](C/C=C(\C)CC/C=C(\C)CC/C=C(\C)CCC=C(C)C)cn2C(c1ccccc1)c1ccccc1 | 1.97 | 8 | 2.6 | > 32 | 4.75 | 3.13 | 99 | 3.54 | – | – | – | – | – | –
C=CCn1c[n+](C/C=C(\C)CC/C=C(\C)CC/C=C(\C)CCC=C(C)C)c2/c(=N/OC)[nH]cnc21 | 1.39 | > 32 | 1.25 | > 32 | 4.61 | 3.13 | 100 | 2.94 | – | – | – | – | – | –
CC(C)=CCC/C(C)=C/CC/C(C)=C/CC/C(C)=C/Cn1cnc2c1C(=N)N(C)CN2C | 3.36 | 16 (≈ 36.6 µM) | 2.51 | > 32 | 5.16 | 3.13 (≈ 7.15 µM) | 99 | 3.15 | 16 (≈ 36.6 µM) | – | – | – | – | –
CC(C)=CCC/C(C)=C/CC/C(C)=C/CC/C(C)=C/C[n+]1cn(C(c2ccccc2)c2ccccc2)c2nc[nH]/c(=N\OCc3ccccc3)c21 | 4.24 | 8 | 59 | > 32 | 17.2 | – | 78 | 9.11 | – | – | – | – | – | –
CO/N=c1\[nH]cnc2ncn(C/C=C(\C)CC/C=C(\C)CC/C=C(\C)CCC=C(C)C)c12 | 3.31 | > 32 | 3 | > 32 | 18.1 | – | 74 | 5.69 | – | – | – | – | – | –
CC(C)=CCC/C(C)=C/CC/C(C)=C/CC/C(C)=C/C[n+]1cn(C)c2ncnc(N)c21 | 3.17 | 32 | 2.79 | > 32 | 20.3 | – | – | 3.06 | > 16 | – | – | – | – | –
CO/N=c1\[nH]cnc2c1[n+](C/C=C(\C)CCCC(C)CCCC(C)CCCC(C)C)cn2C (stereo not given) | 5.4 | > 32 | 3.75 | > 32 | 16.9 | – | 56 | 7.92 | – | – | – | – | – | –
CO/N=c1\[nH]cnc2c1[n+](C/C=C(\C)CC/C=C(\C)CC/C=C(\C)CCC=C(C)C)cn2C(C)C | 1.1 | – | 0.886 | – | 2.45 | 1.56 | 100 | 2.05 | – | – | – | – | – | –
CC(C)=CCC/C(C)=C\CC/C(C)=C/C[n+]1cn(C)c2nc[nH]/c(=N\OCc3ccccc3)c21 | 7.55 | 8 | 6.76 | 12 | 25.2 | 3.13 | 99 | 10 | – | 4 | 4 | – | – | –
CC(C)=CCC/C(C)=C/CC/C(C)=C/CC/C(C)=C/C[n+]1cn(C)c2nc[nH]/c(=N\OCc3ccccc3)c21 | 6.79 | 6 | 8.24 | > 32 | 20.9 | 3.13 | 99 | 14 | 1 | 8 | 16 | – | – | –
CC(C)=CCC/C(C)=C/CC/C(C)=C/CC/C(C)=C/C[n+]1cn(C)c2nc[nH]/c(=N\OC(C)(C)C)c21 | 4.87 | 24 | 2.09 | > 32 | 8.4 | 3.13 | 100 | 3.86 | 2 | – | – | – | – | –
CC(C)=CCC/C(C)=C/CC/C(C)=C/CC/C(C)=C/C[n+]1cnc2c(ncn2C)c1N.[Br-] | 39.4 | 8 | 18.6 | > 32 | > 80 | – | 72 | 20.8 | – | – | – | – | – | –
